In ChEMBL document CHEMBL3616436, “Synthesis, cytotoxicity and antimicrobial activity of thiourea derivatives incorporating 3-(trifluoromethyl)phenyl moiety” (Eur J Med Chem, 2015):
Converted amounts (≈) assume the structure as drawn. The source made the active and inactive calls. No cut-off for these calls is given here.

Tests used:
[1] = system: Staphylococcus aureus; test: Ratio of ciprofloxacin MIC to compound MIC for hospital methicillin-resistant Staphylococcus aureus 57/05 after 18 hrs by twofold serial microdilution method; format: functional
In short: (§1)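 Ratio of MICs for ciprofloxacin and test agent, each from twofold serial broth microdilution in Mueller-Hinton broth following CLSI guidelines. DMSO stock was diluted in sterile water to 0.125–512 µg/mL, with a final inoculum of 10^5 CFU/mL.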

[2] = system: Enterococcus faecalis; test: Antimicrobial activity against Enterococcus faecalis ATCC 29212 at 400 ug after 18 hrs by disc-diffusion method; format: functional
In short: (§2)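 Disc diffusion on Mueller-Hinton II agar per CLSI; 9 mm paper discs loaded with 400 µg compound from DMSO solution, dried, placed on agar; growth inhibition zone diameter read after 18 h at 35°C.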

[3] = system: Staphylococcus aureus; test: Ratio of ciprofloxacin MIC to compound MIC for hospital methicillin-resistant Staphylococcus aureus 79/05 after 18 hrs by twofold serial microdilution method; format: functional; in short: as §1
[4] = system: Staphylococcus epidermidis; test: Antimicrobial activity against hospital methicillin-resistant Staphylococcus epidermidis 23/04 after 18 hrs by twofold serial microdilution method; format: functional; conditions: 23/04, 18 h
In short: (§3)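 Twofold serial microdilution in Mueller-Hinton broth. Compound stock was made in DMSO and diluted in sterile water. Tested range was 0.125–512 µg/mL. Final inoculum was 10^5 CFU/mL. Plates were incubated 18 h at 35 °C. MIC is the lowest concentration preventing visible growth.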

[5] = system: Staphylococcus epidermidis; test: Ratio of ciprofloxacin MIC to compound MIC for hospital methicillin-resistant Staphylococcus epidermidis 151/04 after 18 hrs by twofold serial microdilution method; format: functional; in short: as §1
[6] = system: Staphylococcus aureus; test: Antimicrobial activity against hospital methicillin-resistant Staphylococcus aureus 54/05 after 18 hrs by twofold serial microdilution method; format: functional; conditions: 54/05, 18 h; in short: as §3
[7] = system: Staphylococcus aureus; test: Ratio of ciprofloxacin MIC to compound MIC for hospital methicillin-resistant Staphylococcus aureus 53/05 after 18 hrs by twofold serial microdilution method; format: functional; in short: as §1
[8] = system: Staphylococcus epidermidis; test: Antimicrobial activity against hospital methicillin-resistant Staphylococcus epidermidis 151/04 after 18 hrs by twofold serial microdilution method; format: functional; conditions: 151/04, 18 h; in short: as §3
[9] = system: Staphylococcus epidermidis; test: Ratio of ciprofloxacin MIC to compound MIC for hospital methicillin-resistant Staphylococcus epidermidis […]/[…] after 18 hrs by twofold serial microdilution method; format: functional, 16/04
[10] = system: Staphylococcus aureus; test: Antimicrobial activity against hospital methicillin-resistant Staphylococcus aureus 79/05 after 18 hrs by twofold serial microdilution method; format: functional; conditions: 79/05, 18 h; in short: as §3
[11] = Cytotoxicity against human MT4 cells; format: cell-based
[12] = system: Staphylococcus epidermidis; test: Antimicrobial activity against Staphylococcus epidermidis ATCC 35984 after 18 hrs by twofold serial microdilution method; format: functional; conditions: ATCC 35984, 18 h
[13] = system: Staphylococcus aureus; test: Ratio of ciprofloxacin MIC to compound MIC for hospital methicillin-resistant Staphylococcus aureus 81/05 after 18 hrs by twofold serial microdilution method; format: functional; in short: as §1
[14] = system: Staphylococcus epidermidis; test: Ratio of ciprofloxacin MIC to compound MIC for hospital methicillin-resistant Staphylococcus epidermidis 24/04 after 18 hrs by twofold serial microdilution method; format: functional
[15] = system: Staphylococcus epidermidis; test: Antimicrobial activity against Staphylococcus epidermidis ATCC 12228 after 18 hrs by twofold serial microdilution method; format: functional; conditions: ATCC 12228, 18 h
[16] = Antiviral activity against Bovine viral diarrhea virus 1-NADL ATCC VR-534 infected in MDBK cells assessed as protection against virus-induced cytopathogenicity after 3 to 4 days by MTT assay; format: functional, cell-based; conditions: Bovine viral diarrhea virus isolates and strains, ATCC VR-534, MDBK
In short: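 Cells seeded in 96-well plates (BHK 5x10^4, MDBK 3x10^4 cells/well), grown overnight to confluence, infected at m.o.i. 0.01 (BHK for Reo-1, MDBK for BVDV); serial compound dilutions in maintenance medium with 0.5% inactivated FBS added after 1 h; viability by MTT after 3–4 days at 37°C; EC50 for 50% protection by linear regression.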

[17] = system: Micrococcus luteus; test: Antimicrobial activity against Micrococcus luteus ATCC 10240 at 400 ug after 18 hrs by disc-diffusion method; format: functional; in short: as §2
[18] = system: Staphylococcus epidermidis; test: Ratio of ciprofloxacin MIC to compound MIC for hospital methicillin-resistant Staphylococcus epidermidis 23/04 after 18 hrs by twofold serial microdilution method; format: functional; in short: as §1
[19] = system: Staphylococcus aureus; test: Antimicrobial activity against hospital methicillin-resistant Staphylococcus aureus 53/05 after 18 hrs by twofold serial microdilution method; format: functional; conditions: 53/05, 18 h; in short: as §3
[20] = system: Staphylococcus aureus; test: Antimicrobial activity against Staphylococcus aureus NCTC 4163 after 18 hrs by twofold serial microdilution method; format: functional; conditions: NCTC 4163, 18 h
[21] = system: Staphylococcus aureus; test: Antimicrobial activity against hospital methicillin-resistant Staphylococcus aureus 80/05 after 18 hrs by twofold serial microdilution method; format: functional; conditions: 80/05, 18 h; in short: as §3
[22] = system: Staphylococcus aureus; test: Ratio of ciprofloxacin MIC to compound MIC for hospital methicillin-resistant Staphylococcus aureus 80/05 after 18 hrs by twofold serial microdilution method; format: functional; in short: as §1
[23] = system: Staphylococcus aureus; test: Ratio of ciprofloxacin MIC to compound MIC for hospital methicillin-resistant Staphylococcus aureus 573/11 after 18 hrs by twofold serial microdilution method; format: functional; in short: as §1
[24] = system: Staphylococcus epidermidis; test: Antimicrobial activity against hospital methicillin-resistant Staphylococcus epidermidis 62/04 after 18 hrs by twofold serial microdilution method; format: functional; conditions: 62/04, 18 h; in short: as §3
[25] = system: Staphylococcus aureus; test: Antimicrobial activity against Staphylococcus aureus ATCC 6538 at 400 ug after 18 hrs by disc-diffusion method; format: functional; conditions: ATCC 6538, 18 h, read-out: IZ; in short: as §2
[26] = system: Staphylococcus aureus; test: Ratio of ciprofloxacin MIC to compound MIC for hospital methicillin-resistant Staphylococcus aureus 522/11 after 18 hrs by twofold serial microdilution method; format: functional; in short: as §1
[27] = system: Staphylococcus epidermidis; test: Antimicrobial activity against hospital methicillin-resistant Staphylococcus epidermidis 76/04 after 18 hrs by twofold serial microdilution method; format: functional; conditions: 76/04, 18 h; in short: as §3
[28] = system: Mycobacterium tuberculosis; test: Antimycobacterial activity against drug-sensitive Mycobacterium tuberculosis Spec. 192; format: functional
In short: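 Classical test-tube successive-dilution method in Youmans' modification of Proskauer and Beck liquid medium with 10% bovine serum. Inoculum came from 14-day cultures. DMSO stock was 10 mg/mL, diluted geometrically in medium. Tubes were incubated at 37 °C. Concentrations tested were 3.1, 6.2, 12.5, 25, 50 and 100 µg/ml. MIC is the minimum concentration inhibiting growth relative to compound-free tubes.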

[29] = system: Human alphaherpesvirus 1; test: Antiviral activity against Human herpesvirus 1 KOS ATCC VR-1493 infected in African green monkey Vero 76 cells assessed as reduction of virus-plaque formation after 3 days by crystal violet staining; format: functional, organism-based; conditions: Human alphaherpesvirus 1, KOS ATCC VR1493, Vero, 72 h
In short: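 Plaque reduction: Vero-76 at 2x10^5 cells/well grown to confluent monolayers, infected 2 h at 50–100 PFU/well; after removing unadsorbed virus, overlay of D-MEM, 1% inactivated FBS, 0.75% methylcellulose with or without serial compound dilutions; 3 days at 37°C, fixed and stained with crystal violet in 50% ethanol, plaques counted; EC50 by linear regression.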

[30] = system: Staphylococcus aureus; test: Ratio of ciprofloxacin MIC to compound MIC for hospital methicillin-resistant Staphylococcus aureus 54/05 after 18 hrs by twofold serial microdilution method; format: functional; in short: as §1
[31] = system: Staphylococcus aureus; test: Antimicrobial activity against Staphylococcus aureus ATCC 6538 after 18 hrs by twofold serial microdilution method; format: functional; conditions: ATCC 6538, 18 h

**Q.** With `FC(F)(F)c1cccc(NC(=S)Nc2ccc(Cl)cc2)c1` as the compound, how does the Ratio [1] read?
**A.** 128

**Q.** And the “inhibition zone (IZ)” value [2]?
**A.** inactive

**Q.** What about the Ratio [3] of the same compound?
**A.** 128

**Q.** What about the MIC [4] of the same compound?
**A.** 16 µg/mL (≈ 48.4 µM)

**Q.** And the Ratio [5]?
**A.** 128

**Q.** And the MIC [6]?
**A.** 16 µg/mL (≈ 48.4 µM)

**Q.** What about the Ratio [7] of the same compound?
**A.** 128

**Q.** What about the MIC [8] of the same compound?
**A.** 8 µg/mL (≈ 24.2 µM)

**Q.** And the Ratio [9]?
**A.** 128

**Q.** And the MIC [10]?
**A.** 16 µg/mL (≈ 48.4 µM)

**Q.** And the CC50 [11]?
**A.** 6.8 µM

**Q.** What about the MIC [12] of the same compound?
**A.** 4 µg/mL (≈ 12.1 µM)

**Q.** What about the Ratio [13] of the same compound?
**A.** 128

**Q.** And the Ratio [14]?
**A.** 128

**Q.** What about the MIC [15] of the same compound?
**A.** 8 µg/mL (≈ 24.2 µM)

**Q.** What about the EC50 [16] of the same compound?
**A.** > 17 µM

**Q.** What about the “inhibition zone (IZ)” value [17] of the same compound?
**A.** inactive

**Q.** What about the Ratio [18] of the same compound?
**A.** 128

**Q.** And the MIC [19]?
**A.** 16 µg/mL (≈ 48.4 µM)

**Q.** What about the MIC [20] of the same compound?
**A.** 8 µg/mL (≈ 24.2 µM)

**Q.** And the MIC [21]?
**A.** 16 µg/mL (≈ 48.4 µM)

**Q.** What about the Ratio [22] of the same compound?
**A.** 128

**Q.** And the Ratio [23]?
**A.** 128

**Q.** What about the MIC [24] of the same compound?
**A.** 16 µg/mL (≈ 48.4 µM)

**Q.** And the zone of inhibition at 400 µg/disc [25]?
**A.** 13 mm

**Q.** And the Ratio [26]?
**A.** 128

**Q.** And the MIC [27]?
**A.** 8 µg/mL (≈ 24.2 µM)

**Q.** What about the MIC [28] of the same compound?
**A.** > 100 µg/mL

**Q.** And the EC50 [29]?
**A.** > 11 µM

**Q.** And the Ratio [30]?
**A.** 128

**Q.** What about the MIC [31] of the same compound?
**A.** 8 µg/mL (≈ 24.2 µM)
